Measured values of several laboratories.
Observed: tubulin polymerisation
Action: inhibitor

With `CCCOc1ccc(Nc2cc(C)nc3ccc(Cl)cc23)cc1` the IC50 was > 100 µM.
The IC50 of `COc1ccc([S+]([O-])c2ccc(OC)c(OC)c2OC)cc1` (centres unmarked) is reported as > 40 µM (absorbance; pH 6.6).
The IC50 of `COc1ccc(N(C)c2nc(C)nc3c2C[C@@H](C)C3)cc1` (racemic) is reported as 1.9 µM (absorbance).
With `COc1ccc(S(=O)(=O)c2ccccc2)c(OC)c1OC` the IC50 was > 40 µM (absorbance; pH 6.6).
With `COc1ccc(/C=C\c2cc(OC)c(OC)c(OC)c2)cc1O` the IC50 was 1.4 µM (absorbance).
The IC50 of `COc1ccc(N(C)c2nc(C)nc3c2CCC3)cc1` is reported as 1.6 µM (absorbance).
For `COc1cc2c(cc1OS(N)(=O)=O)CCN(Cc1cc(OC)c(OC)c(OC)c1)C2`, the IC50 was > 20 µM (absorbance).
The IC50 of `COc1ccc(Sc2ccccc2)c(OC)c1OC` is reported as > 40 µM (absorbance; pH 6.6).
`COc1ccc(C(=O)c2cc3c(-c4ccccc4)c(O)ccc3o2)cc1` gave an IC50 of 2.8 µM (absorbance).
`COc1cc2c(cc1O)CCN(Cc1cc(OC)c(OC)c(OC)c1)C2` gave an IC50 of > 20 µM (absorbance).
With `CCCOc1ccc(N(C)c2cc(C)nc3ccc(Cl)cc23)cc1` the IC50 was 5.4 µM.
